The full list was thinned out, with hits kept by preference.
ROMK primary – modulates human ROMK potassium channel activity; AID 1918; B-score at 10 µM; actives 2% (n = 130,000); Tet-inducible ROMK, thallium flux fluorescence; actives lie on both sides;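 active means signal ratio slope over the read window, or its plate-corrected B-score, at least 3 SD from the plate mean, either direction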;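 further: B-score of the F/F0 ratio slope over 7 to 12 s after thallium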
Target sequence (P48048 whole entry, looked up): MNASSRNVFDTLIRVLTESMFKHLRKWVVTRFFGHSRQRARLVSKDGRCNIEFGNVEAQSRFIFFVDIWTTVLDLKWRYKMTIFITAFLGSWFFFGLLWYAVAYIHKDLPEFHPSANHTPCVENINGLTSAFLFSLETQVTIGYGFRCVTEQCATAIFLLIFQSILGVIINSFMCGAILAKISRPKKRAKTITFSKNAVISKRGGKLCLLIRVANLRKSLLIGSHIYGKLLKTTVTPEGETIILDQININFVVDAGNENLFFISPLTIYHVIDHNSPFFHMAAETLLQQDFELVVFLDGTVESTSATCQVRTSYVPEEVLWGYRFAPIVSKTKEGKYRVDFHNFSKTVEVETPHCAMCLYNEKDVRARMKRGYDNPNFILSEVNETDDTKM
Calb biofilm kill – mixtures killing C. albicans biofilm. C. albicans biofilm persisters + clotrimazole, fluorescence viability; primary screen in compound mixtures of four per well. inhibition, % at 7.6 µM. actives 0.02% (n = 120,000). AID 1242;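 active means inhibition above 30.3% in the primary screen of four-compound pools, then above 30% when the compound was retested; inconclusive means passed the primary limit but could not be retested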;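 further: compounds exposed to preformed 24 h biofilms for 48 h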
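Test system: C. albicans biofilms. Buffer or medium: RPMI/MOPS medium, pH 7.0. Timing: 48 h compound exposure at 37 °C. Technique: Alamar Blue fluorescence. Evaluation: percent inhibition of biofilm viability.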
ROMK hit retest – retested hit modulating human ROMK potassium channel. shares compounds with ROMK primary. actives 54% (n = 3,000). ROMK thallium flux, fluorescence ratio; stronger effect = lower value. AID 1917. normalized thallium flux (F/F0 slope) at 10 µM;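 active means Flux at 10 µM at least 3 SD below or above vehicle control mean in one or both replicates; inconclusive means no clear call, values can overlap the other calls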
Hits are given with their value; - = inactive; ? = inconclusive; . = not tested or not shown.

SMILES | ROMK primary | Calb biofilm kill | ROMK hit retest
N/C(=N\NC(=O)c1cccs1)c1cc2ccccc2oc1=O | . | - | .
COc1cc(NS(=O)(=O)c2ccc(F)cc2)c(OC)cc1NC(C)=O | - | . | .
CC(C)(C)C1CCc2c(C(=O)N/N=C/c3cccs3)csc2C1 (stereo unspecified) | - | . | .
CCCn1c(NC(=O)c2ccc(C)cc2)nc2ccccc21 | - | . | .
CC1CC(C)CN(S(=O)(=O)c2ccc3c(c2)oc(=O)n3CC(=O)NCc2cccnc2)C1 (stereo unspecified) | - | - | .
ClC1(Cl)CC1CSc1nc2ccccc2[nH]1 (stereo unspecified) | -4.25 | - | -
COc1cc(/C=C(\C#N)C(=O)NCCc2ccccc2)cc(OC)c1O | - | - | .
N#Cc1cc(C(=O)Cc2ccccc2)c[nH]1 | - | - | .
CC(C)C[C@@H](CSc1ccc(Br)cc1)N1CCN(C)CCC1=O | . | - | -
Cc1ccc(C(=O)N2CCc3ccccc32)o1 | - | - | .
COc1ccc(-c2nnc3ccc(SCC(=O)NCC4CCCO4)nn23)cc1 (stereo unspecified) | -6.1 | . | -
O=C(/C=C/c1ccccc1)N1CCN(S(=O)(=O)c2ccc(F)cc2)CC1 | - | - | .
CCOC(=O)CCCOC(=O)c1ccc(S(=O)(=O)N(C)C)cc1 | . | . | -
COc1ccc2occ(C(=O)c3cccs3)c2c1 | - | . | .
COc1cc(CN2CCC(CO)(CCOc3ccccc3)CC2)cc(OC)c1OC | - | - | .
COc1ccc2occ(C(=O)c3coc4ccc(O)c(CN(C)C)c34)c2c1 | . | . | 0.0609
COc1c(C)cc(C(=O)C2CCCN(C(=O)c3cccc(F)c3)C2)cc1C (stereo unspecified) | - | - | .
COc1ccc(OC)c(C(=O)c2coc3ccc(OC(C)=O)cc23)c1 | - | - | .
O=c1cc(CSc2nnc(-c3cccs3)n2Cc2ccccc2)nc2sc3ccccc3n12 | . | . | 0.064
Cc1ccc(/C=C2\Oc3c(ccc(O)c3CN3CCN(CCO)CC3)C2=O)cc1 | . | - | .
O=C(NCCc1c[nH]c2ccccc12)C1CCN(S(=O)(=O)c2ccccc2F)CC1 | - | - | .
COCc1[nH]nc2c1C(c1ccsc1)C(C#N)=C(N)O2 (stereo unspecified) | - | . | .
COC(=O)c1c(NS(=O)(=O)c2ccc3ccccc3c2)sc2c1CCCC2 | - | . | .
O=C(NCc1nc2ccccc2[nH]1)C1=C[C@H](c2ccc(C(F)(F)F)cc2)C[C@H](OCc2ccc(CO)cc2)O1 | . | - | .
Cc1ccc(-c2nn3c(C)nnc3s2)cc1NCc1c(F)cccc1Cl | . | . | -
SMILES | ROMK primary | Calb biofilm kill | ROMK hit retest
Cc1ccc(S(=O)(=O)N2CCCCC2)cc1NC(=O)CNCc1ccco1 | . | - | .
S=C(c1ccc(-c2ccc(Br)cc2)o1)N1CCOCC1 | 2.44 | - | -
COc1ccc(CNC(=O)COC(=O)c2cncc(Br)c2)cc1 | - | - | -
COc1ccc(CC(=O)NCc2n[nH]c(=S)n2-c2ccccc2OC)cc1 | - | - | .
COC(=O)CCCCC1SCC(NC(=O)c2ccccc2)C1OC(C)=O (stereo unspecified) | - | - | .
COC(=O)[C@@H]1C[C@@]2(O)[C@@H](O)[C@@H](O)[C@@H](O)C[C@H]2N1Cc1ccc(C(F)(F)F)cc1 | . | - | -
Cc1cc(N=Cc2cc(Br)ccc2O)no1 | . | . | ?
CCOC(=O)Cn1c(=N)n(CCOc2ccc(OC)cc2)c2ccccc21 | -2.6 | . | 0.06
CN(C)C(CNc1ncnc2sc3c(c12)CCCC3)c1ccco1 (stereo unspecified) | - | - | .
NNC(=O)CNC(c1ccccc1)c1cc(Br)ccc1NC(=O)c1ccc(Br)cc1 (stereo unspecified) | - | - | .
CCNC(=O)c1ccccc1NC(=O)c1cccc(S(=O)(=O)N2CCC(C)CC2)c1 | . | . | -
CCN(CC)S(=O)(=O)c1ccc(C)c(NC(=O)COC(=O)[C@@H]2CCCN2C(=O)c2cccs2)c1 | - | - | .
Nc1ccc(N2CCCCCC2)cc1 | - | . | .
COc1ccccc1-c1c(NC(=O)c2ccco2)n(C)c2ccccc2c1=O | . | - | .
COC(=O)C(=Cc1ccccc1[N+](=O)[O-])C(=O)OC | -2.6 | - | 0.051
O=C1CC(N2CCN(c3ccccc3)CC2)C(=O)N1Cc1ccc(Cl)cc1 (stereo unspecified) | - | - | .
CSc1ccccc1COC(=O)Nc1ccccc1C | - | - | .
Cc1sc2nc(C3CC3)nc(NCCNS(=O)(=O)c3ccccc3)c2c1C | . | - | .
CN(C1CCS(=O)(=O)C1)S(=O)(=O)c1ccc(N2CCCC2=O)cc1 (stereo unspecified) | - | . | .
COc1cc(CNC(C)(C)CO)cc(Br)c1OCc1ccc(Cl)cc1 | -5.1 | - | 0.056
CC(C)NC(=O)COc1ccc2c(c1)C(=O)CC(C)(C)O2 | - | - | .
CC1=NN(c2nc3ccccc3s2)C(O)(C(F)(F)F)C1 (stereo unspecified) | - | - | .
COc1ccc(OC)c(C2=NOC(C(=O)Nc3cc(C)on3)C2)c1 (stereo unspecified) | . | - | .
CCOC(=O)Cn1c(=N)n(CCOc2ccc3ccccc3c2)c2ccccc21 | -4.2 | . | 0.056
CC(C)c1ccc(/C=C(\c2nc3ccccc3[nH]2)S(=O)(=O)c2ccccc2)cc1 | -3.74 | - | 0.0597
SMILES | ROMK primary | Calb biofilm kill | ROMK hit retest
CCOc1cc(CNC2CCCC2)cc(Cl)c1OCc1ccc(F)cc1 | -3.8 | . | 0.061
CC1CCC(C(C)C)C(OC(=O)C[n+]2cc(-c3ccc(Cl)cc3)n3c2CCCCC3)C1 (stereo unspecified) | -9.8 | - | 0.049
COc1cccc(C(=O)CSc2nnc(-c3ccco3)n2CC2CCCO2)c1 (stereo unspecified) | - | . | .
CCCCOc1ccc(CSCCN)cc1Cl | -3.2 | - | ?
O=C(NCc1ccccc1)NCc1cccs1 | - | - | .
O=c1c(Cl)c(O)c2cccc3c4ccccc4n1c23 | - | - | -
Cc1ccc2[nH]c(-c3cccc(F)c3)cc(=O)c2c1 | 3.1 | - | -
c1ccc2c(c1)CCN(C1=Nc3cccc4cccc1c34)C2 | -2.03 | - | 0.0539
S=C(NC1CCCCC1)N(CCc1nc2ccccc2[nH]1)C1CCCC1 | . | - | .
CCOC(=O)C1CCN(C(=O)COC(=O)c2ccc3c(c2)C(=O)N(c2ccc(OCC)cc2)C3=O)CC1 | - | - | .
CCCn1c(=N)n(CC(O)COc2cccc(C)c2)c2ccccc21 (stereo unspecified) | -3.44 | . | 0.0508
Clc1ccc(-c2c[n+](Cc3ccc(Cl)cc3Cl)c3n2CCCCC3)cc1 | . | - | 0.055
CCOC(=O)c1c(C)n(-c2ccc(C)cc2)c2ccc(OCC(O)CNCC3CCCO3)cc12 (stereo unspecified) | - | - | .
COc1ccc(-c2noc(CCC(=O)NCc3ccco3)n2)cc1 | . | - | .
CCOCCCn1c(=S)[nH]c2cc(C(=O)N3CCC(C(N)=O)(N4CCCCC4)CC3)ccc2c1=O | - | - | .
Cc1cc(C(=O)CSc2nnc(-c3cccs3)n2Cc2ccccc2)c(C)n1C | - | . | .
O=C(NCc1ccco1)C1CC(c2ccccc2O)=NO1 (stereo unspecified) | 3.59 | - | -
Cc1noc(C)c1COc1ccc(CC(=O)NCc2ccccc2)cc1 | 3.1 | - | 0.1
CCCCCCCCCCCCCCCCn1cc[n+](CC(C)=O)c1 | -4.9 | - | 0.063
Cc1ccc(-c2nnc(N3CCC(C)CC3)c3ccccc23)cc1C | - | - | .
CCOC(=O)COc1cccc2c(=O)n(CC(=O)NCc3ccc(F)cc3)ccc12 | 3.1 | - | -
O=[N+]([O-])c1ccc(/C=C/c2ccc3ccccc3n2)cc1 | - | - | .
COc1cc(CN2CCN(Cc3ccc([N+](=O)[O-])cc3)CC2)c([N+](=O)[O-])cc1OC | -4.3 | - | 0.044
CCOc1cc(/C=C/c2nc3cc(C)c(C)cc3s2)ccc1OCC(=O)N1CCOCC1 | . | - | .
Cc1ccc(/C=C/C(=O)NC(=S)N2CCN(C)CC2)cc1 | . | - | .
COc1cccc(/C=C(/C#N)c2ccc(Cl)cc2)c1OCc1cccc(C(=O)O)c1 | 2.4 | - | -
